A selection: hits, their analogues and other compounds. The true share with any hit is near 1.5%.
HNF4A DNA FP: change in binding of human HNF4 alpha to DNA; activity change, % at 10 µM; P41235; HNF4a-FITC DNA binding, fluorescence polarization, 1 h; 0.3% of 360,000 active; in the data active = activity change above about 30%, passing the limit was not always enough
Target sequence (P41235 whole entry, looked up): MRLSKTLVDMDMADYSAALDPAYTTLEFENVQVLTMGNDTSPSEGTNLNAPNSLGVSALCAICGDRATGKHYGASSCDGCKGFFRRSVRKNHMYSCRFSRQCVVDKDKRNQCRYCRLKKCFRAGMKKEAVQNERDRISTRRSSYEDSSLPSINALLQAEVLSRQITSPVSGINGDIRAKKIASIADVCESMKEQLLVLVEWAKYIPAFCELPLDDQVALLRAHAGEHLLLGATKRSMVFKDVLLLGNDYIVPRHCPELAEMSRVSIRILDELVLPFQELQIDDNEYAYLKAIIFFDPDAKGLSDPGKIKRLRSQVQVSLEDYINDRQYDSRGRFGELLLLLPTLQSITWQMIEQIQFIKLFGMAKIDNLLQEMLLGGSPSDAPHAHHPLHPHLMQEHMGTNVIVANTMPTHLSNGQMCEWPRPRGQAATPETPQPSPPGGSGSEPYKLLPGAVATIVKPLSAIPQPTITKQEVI
CSN deneddyl inh: CSN deneddylation inhibition; Q92905; Purified CSN, SCF-Nedd8-OG deneddylation, fluorescence polarization; inhibition, % at 12.5 µM; 0.38% of 360,000 active;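 active = pattern-corrected inhibition above about 35%, with an unprinted fluorescence ratio check between 0.5 and 1.5, limit read from the data, passing the limit was not always enough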
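Assay system: purified human Csn5 enzyme expressed in HEK293T cells; Input: 0.24 nM Csn5 enzyme, final concentration; Reagent: 10 nM SCFSkp2-Nedd8OG; Compound dosing: 12.5 µM single point; Times: reaction 90 min, room temperature; Technique: fluorescence polarization readout.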
TPT1 inh: inhibitors of Candida albicans tRNA 2'-phosphotransferase TPT1. recombinant caTPT1, FP RNA substrate dephosphorylation. inhibition, % at 5 µM. 0.81% of 300,000 active;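 active = inhibition above the mean of all tested compounds plus 3 SD, set per screening campaign, cut at about 24% in these data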
Rpn11 block: Rpn11 (human) deubiquitinase inhibition | AID 588493 | 0.59% of 360,000 active | calls only at 20 µM | O00487 | human 26S proteasome, Ub4-pepOG fluorescence polarization; 20S core pre-blocked with epoxomicin;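 active = inhibition at 20 µM, scaled to each plate's controls, above about 33%, limit read from the data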
Of the large screens only hits and unclear results are named; the others gave an inactive call.

COc1ccc(OC)c(-c2csc3nnc(SCC(=O)Nc4ccc(NC(C)=O)cc4)n23)c1	none
CCCN1CCN(C(=O)C2CCN(c3ncnc4c3nc3n4CCCCC3)CC2)CC1	none
CCN1/C(=C/c2ccc3ccccc3[n+]2CCCS(=O)(=O)[O-])C=Cc2cc(C)ccc21	none (no result: TPT1 inh)
CC(OC(=O)c1nn(C)c(=O)c2ccccc12)C(=O)NC1CCCCC1C (centres undefined)	none
O=C(CSc1ncn[nH]1)N1N=C2/C(=C/c3ccccc3)CCCC2C1c1ccccc1 (centres undefined)	none
Cn1cccc1/C=C1\SC(=O)N(c2ccccc2)C1=O	CSN deneddyl inh 43
CC1CCN(C(=O)CCNC(=O)Cn2cnc3sc4c(c3c2=O)CCCC4)CC1	CSN deneddyl inh 125
CC(C)c1ccccc1NC(=O)COC(=O)c1c2c(nc3ccccc13)CCN(Cc1ccccc1)C2	none
CCCCn1c(NS(=O)(=O)c2ccccc2)c(S(=O)(=O)c2ccc(C)cc2)c2nc3ccccc3nc21	CSN deneddyl inh 57
Cc1ccc(C)c(SCC(=O)Nc2oc(C)c3c(C)n[nH]c(=O)c23)c1	none
CCOC(=O)c1c(NC(=O)C2CC(Cl)=CCC2C(=O)O)sc2c1CCCCC2 (centres undefined)	none
O=C1NC[C@H](c2ccccc2)N(CCC23CC4CC(CC(C4)C2)C3)C1=O	CSN deneddyl inh 74
Cc1ccc(S(=O)(=O)c2c(N)n(CCCO)c3nc4ccccc4nc23)cc1	CSN deneddyl inh 41
Cc1coc2c(C)c3oc(=O)c(CCC(=O)N[C@H](C(=O)O)C(C)C)c(C)c3cc12	none (no result: TPT1 inh)
Cc1ccc(C(=O)Nc2cccc(-c3cnc4ccccc4n3)c2)cc1	none
CC12CCC(=O)N1C(C(=O)NNC(=O)c1ccc(Br)cc1)CS2 (centres undefined)	none (no result: TPT1 inh)
COc1ccc2c(c1)CCC1C2=NN(/C(C)=C\C(C)=O)C1c1ccc(F)cc1 (centres undefined)	HNF4A DNA FP 53, Rpn11 block active
c1nc(NC2CCCCCC2)c2[nH]cnc2n1	none
O=C(Cc1ccccc1)NCC(=O)OCc1cccc([N+](=O)[O-])c1	CSN deneddyl inh 38
Cc1ccccc1NS(=O)(=O)c1cccc2nonc12	none
COC(=O)c1cccc(Nc2cc(C)nc(-c3ccccc3O)n2)c1	none
N#Cc1c(-c2ccccc2)cc(-c2ccccc2)[nH]c1=O	none
CCCN1C(=O)/C(=C/c2c(N3CCNC(=O)C3CC(=O)OCC)nc3c(C)cccn3c2=O)SC1=S (centres undefined)	TPT1 inh 137 (not shown: Rpn11 block)
O=S(=O)(c1ccc(Oc2ccc(F)c(Cl)c2)nc1)N1CCOCC1	none
O=C(Nc1cccc(-c2nc3cccnc3s2)c1)C1c2ccccc2Oc2ccccc21	HNF4A DNA FP 47, CSN deneddyl inh 76 (no result: TPT1 inh)
CCOC(=O)c1c(NC(=O)Nc2ccc(F)cc2)sc2c1CCN(C)C2	none
CC(NS(=O)(=O)c1ccc(Cl)cc1)C(=O)OCC(=O)c1ccc[nH]1 (centres undefined)	none (no result: TPT1 inh)
Cc1ccc(NC2CCCN(C(=O)c3cc(C(C)C)nn3C)C2)cc1C (centres undefined)	none (no result: TPT1 inh)
CC1(C)Cc2c(c(=S)nc(-c3ccccc3)n2CCCN2CCOCC2)CO1	CSN deneddyl inh 37
COc1ccc(CCNC(=O)c2coc3ccccc3c2=O)cc1	none
[O-]/C(=C(\C(=S)Nc1ccccc1F)[n+]1ccccc1)c1ccc(OC(F)F)cc1	HNF4A DNA FP 75
CC(C)(C)N1C(=O)Cc2c1nc(N)c1c(N)nc(N3CCCCC3CO)c(C#N)c21 (centres undefined)	CSN deneddyl inh 53
CCOc1ccc(OCC)c(S(=O)(=O)n2ccnc2C)c1	HNF4A DNA FP 48
CCn1c2ccccc2c2cc(/C=N/NC(=O)c3ccccc3C)ccc21	none
CCOC(=O)C1(C)CCCN(C(=O)c2cc(C)on2)C1 (centres undefined)	none (no result: TPT1 inh)
COc1cc2nc(N3CCNCC3)nc(N)c2cc1OC	CSN deneddyl inh 116
CCOC(=O)C1CCN(C(c2cc3ccc(C)c(C)c3[nH]c2=O)c2nnnn2C2CCCCC2)CC1 (centres undefined)	Rpn11 block active
COc1cc2oc(=O)cc(CN3CCOCC3)c2cc1Cl	CSN deneddyl inh 118 (no result: TPT1 inh)
CCC(C)(C)NC(=O)C(c1ccccc1Cl)N(Cc1cccnc1)C(=O)CCC(=O)Nc1cc(C)on1 (centres undefined)	none
Cc1ccccc1S(=O)(=O)NC(=O)C1(C)CCN1C(=O)C(C)(C)c1ccccc1 (centres undefined)	HNF4A DNA FP 39 (no result: TPT1 inh)
COC(=O)CSc1nnc(CNC(=O)c2cc(OC)c(OC)c(OC)c2)n1C	HNF4A DNA FP 28
Cc1cc(C(=O)N/N=C/c2ccc(-c3ccc([N+](=O)[O-])cc3Cl)o2)n[nH]1	CSN deneddyl inh 46
NC(=O)CC(NC(=O)Cc1ccc(Br)cc1)c1ccc(NC2CCCCCCC2)c([N+](=O)[O-])c1 (centres undefined)	none (not shown: TPT1 inh, Rpn11 block)
O=C(NCCc1ccc(Cl)cc1)C1=CC=CN2CCS(=O)(=O)N=C12	none (no result: TPT1 inh)
CN1CCN(C(=O)/C(=C/c2ccc(F)cc2)NC(=O)c2ccccc2)CC1	none
COC(=O)c1ccc(Nc2cc(C)nc(-c3ccccc3O)n2)cc1	HNF4A DNA FP 37
COc1ccc(/C=C/C(=O)NCC(=O)n2nc(C)cc2C)cc1	none
CCOc1cc(C#N)c(NC(=O)Cn2nnc3ccccc32)cc1OCC	HNF4A DNA FP 34
COc1cccc(-c2nn(-c3ccccc3)cc2CNC(C)Cn2cncn2)c1 (centres undefined)	CSN deneddyl inh 38
CCOC(=O)CC1C(=O)NCCN1c1nc2ccc(C)cn2c(=O)c1/C=C1\SC(=S)N(CC(C)C)C1=O (centres undefined)	TPT1 inh 122 (not shown: Rpn11 block)
CCOC(=O)[C@H]1[C@H]2COc3ccc(Cl)cc3[C@@H]2N2C(=O)c3ccc(Cl)cc3NC(=O)[C@@]12C	none
CC1(C(=O)Nc2ccccc2)CCN1C(=O)CCc1ccc(Cl)cc1Cl (centres undefined)	none (no result: TPT1 inh)
CCOC(=O)/C(=C/c1ccc(OC(=O)c2ccncc2)cc1)C(C)=O	CSN deneddyl inh 36
Cc1cc2nc(-c3ccco3)c(Cc3cccc(Cl)c3)n2c(C)c1Br	CSN deneddyl inh 36 (no result: TPT1 inh, Rpn11 block)
CCOC(=O)CC1C(=O)NCCN1c1nc2ccc(C)cn2c(=O)c1/C=C1\SC(=S)N(C(C)CC)C1=O (centres undefined)	TPT1 inh 137 (no result: HNF4A DNA FP, CSN deneddyl inh, Rpn11 block)
N#Cc1c(-c2cccc(Br)c2)cc(-c2ccco2)[nH]c1=O	CSN deneddyl inh 36
COc1cc(S(=O)(=O)NCc2ccc3c(c2)OCO3)ccc1F	none
O=C(O)c1ccccc1N(c1ccccc1)c1ccccc1	none
COc1ccc2c(c1)C1=NN(/C(C)=C/C(C)=O)C(c3ccc(F)cc3)C1CC2 (centres undefined)	none
CC1CCN(c2ccc([N+](=O)[O-])cc2C(=O)NCC2CCCO2)CC1 (centres undefined)	none
Cc1ccc(-n2nc3c(=O)n(CC(=O)NC4CCCCC4)nc(C)c3c2C)cc1	none
Cc1ccc(C)n1/N=C1/NC(=O)CS1	CSN deneddyl inh 46
Cc1ccc(NC(=O)c2sc3nc(CCl)[nH]c(=O)c3c2C)c(C)c1	none (no result: TPT1 inh)

Assay outcomes deposited in PubChem by several laboratories.
